Rows were chosen to be rich in hits. Some 4.8% of all compounds tested hit in one or more screens of this group.
PAFAH1B2 FP inh – PAFAH1B2 enzyme inhibitors, primary screen, biochemical, fluorescence polarization, human. Platelet-activating factor acetylhydrolase IB subunit alpha2 (Homo sapiens), P68402. recombinant PAFAH1B2, FP-rhodamine activity probe. inhibition, % at 3.39 µM. 340,000 tested, 1.2% active;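 active = inhibition above the mean of all tested compounds plus 3 SD, cut at about 24% in these data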;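 note: 0% = enzyme with DMSO and 100% = wells lacking PAFAH1B2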
Target sequence (P68402 whole entry, looked up): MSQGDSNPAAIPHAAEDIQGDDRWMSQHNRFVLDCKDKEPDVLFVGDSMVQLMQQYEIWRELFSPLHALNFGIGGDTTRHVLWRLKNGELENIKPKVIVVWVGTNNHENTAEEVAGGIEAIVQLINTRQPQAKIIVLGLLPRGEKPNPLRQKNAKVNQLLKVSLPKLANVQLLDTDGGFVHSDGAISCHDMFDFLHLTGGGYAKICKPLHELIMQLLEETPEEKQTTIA
PAFAH2 inh – PAFAH2 enzyme inhibitors, primary screen, biochemical, fluorescence polarization, human; inhibition, % at 3.39 µM; 340,000 tested, 0.99% active; recombinant PAFAH2, FP-rhodamine activity probe; AID 492956, 2010; Platelet-activating factor acetylhydrolase 2, cytoplasmic (Homo sapiens), Q99487;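 active = inhibition above the mean over all tested compounds plus 3 SD, cut at about 30% in these data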;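 note: inhibitors block probe labeling of enzyme so polarization drops; 0% = enzyme with DMSO and 100% = wells lacking PAFAH2 protein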
UCH37 DUB inh – inhibitors of human UCH37 deubiquitinase, primary screen, biochemical, Ub-AMC cleavage, fluorescence. Ubiquitin carboxyl-terminal hydrolase isozyme L5 (Homo sapiens), Q9Y5K5. purified proteasome/UCH37. inhibition, % (no concentration beside the values). 330,000 tested, 0.33% active;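 active = mean inhibition over replicate wells above about 20%, limit read from the data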;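 note: 0% = compound-free wells with enzyme and 100% = wells lacking proteasome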
Target sequence (Q9Y5K5 whole entry, looked up): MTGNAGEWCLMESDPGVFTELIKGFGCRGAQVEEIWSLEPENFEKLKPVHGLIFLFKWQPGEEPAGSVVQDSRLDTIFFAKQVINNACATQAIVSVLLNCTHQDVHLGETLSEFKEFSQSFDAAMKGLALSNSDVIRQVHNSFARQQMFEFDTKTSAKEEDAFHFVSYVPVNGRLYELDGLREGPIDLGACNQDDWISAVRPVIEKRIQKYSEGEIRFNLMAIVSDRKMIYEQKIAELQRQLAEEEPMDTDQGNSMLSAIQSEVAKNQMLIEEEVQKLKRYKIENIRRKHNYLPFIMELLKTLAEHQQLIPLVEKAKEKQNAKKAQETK
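Schedule: 30 min plus 25 min, room temperature / Material: human UCH37 within purified proteasomes / Technique: AMC fluorescence intensity at 355/460 nm / Buffer or medium: pH 7.4 Tris-HCl (50 mM) with ovalbumin, ATP-MgCl2, DTT / Controls: wells without proteasome as full block, compound-free enzyme plus substrate as uninhibited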
PAFAH1B3 inh – PAFAH1B3 enzyme inhibitors, primary screen, biochemical, fluorescence polarization, human | recombinant PAFAH1B3, FP-rhodamine probe | 340,000 tested, 0.28% active | inhibition, % at 3.39 µM;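 active = inhibition above the screen-wide average of all tested compounds plus 3 SD, cut at about 25% in these data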;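 note: 0% = enzyme with DMSO only and 100% = wells lacking PAFAH1B3 protein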
GRIN3A LBD mod – binders of NR3A ligand-binding domain, primary screen, biophysical, differential scanning fluorimetry, uHTS; Glutamate receptor ionotropic, NMDA 3A (GRIN3A) ligand-binding domain; NR3A LBD differential scanning fluorimetry, Tm shift; 0% = protein alone, 100% = glycine-bound protein; AID 1259313, 2017; Tm shift relative to glycine control, % at 25 µM; 340,000 tested, 2.5% active;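 active = melting temperature shift of at least 10% of the positive control shift, at one fixed dose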
pPAFAH inh – pPAFAH enzyme inhibitors, primary screen, biochemical, fluorescence polarization, human; Platelet-activating factor acetylhydrolase (Homo sapiens), Q13093; recombinant pPAFAH, FP-rhodamine probe fluorescence polarization; inhibition, % at 3.39 µM; 330,000 tested, 1.5% active; AID 463082, 2010;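 active = inhibition above the mean inhibition across the screen plus 3 SD, cut at about 25% in these data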;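 note: inhibitors block binding of the rhodamine activity-based probe so polarization drops; 0% = enzyme with DMSO and 100% = wells lacking pPAFAH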
* hit, by the source's call.

For Cc1cc(-c2cccs2)c2c(N)c(C(=O)c3ccc4c(c3)OCO4)sc2n1 the results were PAFAH1B2 FP inh 2, PAFAH2 inh 1, UCH37 DUB inh -17, PAFAH1B3 inh 2, GRIN3A LBD mod 21* and pPAFAH inh 2.
For Cc1cccc(N(C)C(=O)COc2cc(=O)n(C)c3ccccc23)c1 the results were PAFAH1B2 FP inh 4, PAFAH2 inh -3, UCH37 DUB inh -5, PAFAH1B3 inh 8, GRIN3A LBD mod -1 and pPAFAH inh 34*.
`COc1cccc(C=NNC(=O)C(=O)NCc2cccnc2)c1OC` gave UCH37 DUB inh 3.
CC(O)c1cccc(NC(=O)Nc2cccc(NC(=O)Nc3cccc(C(C)O)c3)c2)c1 (stereo not given) was read as PAFAH1B2 FP inh 1, PAFAH2 inh -14, UCH37 DUB inh 1, PAFAH1B3 inh 5 and GRIN3A LBD mod 27*.
`Cc1ccc(C=NNC(=O)c2nnn(-c3nonc3N)c2CN(C)C)s1` gave UCH37 DUB inh 4.
COc1ccc(C(=O)OCC(=O)Nc2ccc(OC(F)F)cc2)c(OC)c1 was read as PAFAH1B2 FP inh 5, PAFAH2 inh 68*, UCH37 DUB inh 3, PAFAH1B3 inh 7, GRIN3A LBD mod -2 and pPAFAH inh 33*.
Screening Cc1ccc(Nc2ccc([N+](=O)[O-])cn2)cc1Cl returned PAFAH1B2 FP inh 0, PAFAH2 inh -1, UCH37 DUB inh -1, PAFAH1B3 inh 15 and GRIN3A LBD mod 14*.
Screening Nc1n[nH]c2c1C1(CCCCC1)Cc1ccccc1-2 returned PAFAH1B2 FP inh 32*, PAFAH2 inh 1, UCH37 DUB inh -1, PAFAH1B3 inh 7, GRIN3A LBD mod -1 and pPAFAH inh -1.
For Cc1ccc(Cn2c(=O)c3cccnc3n(CC(=O)Nc3cccc(C(F)(F)F)c3)c2=O)cc1 the results were PAFAH1B2 FP inh -5, PAFAH2 inh -19, UCH37 DUB inh -24, PAFAH1B3 inh -17, GRIN3A LBD mod 23* and pPAFAH inh -15.
Fc1cc(NC(=S)NCc2ccc(CNC(=S)Nc3ccc(Cl)c(F)c3)cc2)ccc1Cl was read as PAFAH1B2 FP inh -23, PAFAH2 inh -60, UCH37 DUB inh 4, PAFAH1B3 inh -42, GRIN3A LBD mod 94* and pPAFAH inh -24.
COc1cccc(/C=C/C(=O)OCC(=O)NCC2CCCO2)c1 (stereo not given) was read as PAFAH1B2 FP inh -1, PAFAH2 inh 13, UCH37 DUB inh -7, PAFAH1B3 inh -2, GRIN3A LBD mod -6 and pPAFAH inh 0.
For Oc1ccc(-c2n[nH]c(=S)n2Cc2ccccc2)cc1 the results were PAFAH1B2 FP inh 25*, PAFAH2 inh 8, UCH37 DUB inh -2, PAFAH1B3 inh 5, GRIN3A LBD mod -2 and pPAFAH inh -3.
Oc1ccc(N=Nc2n[nH]c(-c3ccc(Cl)cc3)n2)cc1 was read as PAFAH1B2 FP inh 7, PAFAH2 inh 6, UCH37 DUB inh 8, PAFAH1B3 inh 11, GRIN3A LBD mod 24* and pPAFAH inh 4.
N#Cc1ccccc1NC(=O)Nc1cccc(Cl)c1 was read as PAFAH1B2 FP inh -3, PAFAH2 inh 4, UCH37 DUB inh -72, PAFAH1B3 inh 8, GRIN3A LBD mod 0 and pPAFAH inh 6.
`CC(C)(C)NCC(O)(c1ccc(Cl)cc1)c1ccc(Cl)cc1` gave PAFAH1B2 FP inh 9, PAFAH2 inh -2, UCH37 DUB inh 2, PAFAH1B3 inh 3, GRIN3A LBD mod -3 and pPAFAH inh -4.
Cc1cc2c(cc1S(=O)(=O)N1CCN(c3ccccc3F)CC1)OCC(=O)N2 was read as PAFAH1B2 FP inh 2, PAFAH2 inh -5, UCH37 DUB inh 0, PAFAH1B3 inh -1, GRIN3A LBD mod 13* and pPAFAH inh 6.
Brc1ccccc1C=NNc1nc2ccccc2o1 was read as UCH37 DUB inh -5.
O=C(NN=Cc1cccnc1)c1cccc(S(=O)(=O)N2CCCC2)c1 was read as UCH37 DUB inh 4.
`COc1ccc(NCC(=O)NN=Cc2ccc3c(c2)OCCO3)cc1` gave UCH37 DUB inh 4.
Cc1[nH]nc(-c2ccc(O)cc2O)c1Oc1ccccc1 was read as PAFAH1B2 FP inh 27*, PAFAH2 inh 1, UCH37 DUB inh 2, PAFAH1B3 inh 5, GRIN3A LBD mod 32* and pPAFAH inh 2.
For Cc1nn(CCCC(=O)Nc2cc(Oc3ccc(F)cc3)cc([N+](=O)[O-])c2)c(C)c1[N+](=O)[O-] the results were PAFAH1B2 FP inh 4, PAFAH2 inh -9, UCH37 DUB inh 1, PAFAH1B3 inh 10, GRIN3A LBD mod 1 and pPAFAH inh 13.
COc1ccccc1/C=C1\SC(=S)N(NS(=O)(=O)c2ccccc2)C1=O was read as PAFAH1B2 FP inh 3, PAFAH2 inh 2, UCH37 DUB inh 10, PAFAH1B3 inh 11, GRIN3A LBD mod -7 and pPAFAH inh 3.
Screening O=C(CSc1ccc(Cl)cc1)NN=Cc1ccc([N+](=O)[O-])o1 returned UCH37 DUB inh 5.
Screening COc1ccc(OCCCC(=O)OCC(=O)Nc2ccc(Cl)cn2)cc1 returned PAFAH1B2 FP inh 2, PAFAH2 inh 9, UCH37 DUB inh 1, PAFAH1B3 inh 5, GRIN3A LBD mod 3 and pPAFAH inh 26*.
Screening N=C1/C(=C\c2ccc(SCc3ccccc3)o2)C(=O)N=C2SC(CC(=O)N3CCOCC3)=NN12 returned PAFAH1B2 FP inh 22, PAFAH2 inh 25, UCH37 DUB inh 11, PAFAH1B3 inh 2, GRIN3A LBD mod -3 and pPAFAH inh 30*.
Screening COc1ccc(OC)c(C=NN(CCC#N)C2=NS(=O)(=O)c3ccccc32)c1 returned UCH37 DUB inh -10.
`COc1ccc2[nH]cc(CCNC(=S)NCCc3ccccc3)c2c1` gave PAFAH1B2 FP inh 0, PAFAH2 inh -3, UCH37 DUB inh 1, PAFAH1B3 inh 3, GRIN3A LBD mod 26* and pPAFAH inh 2.
For COc1ccccc1/C=C/C(=O)NCC(=O)NN=C(CCC(=O)O)c1ccccc1 the results were UCH37 DUB inh -24.
`O=C(N/N=C\c1cccnc1)c1cc(-c2ccc(Cl)s2)[nH]n1` gave PAFAH1B2 FP inh -8, PAFAH2 inh -14, PAFAH1B3 inh -8, GRIN3A LBD mod 23* and pPAFAH inh -4.
Screening CC(C)CCCCCCNC(=S)Nc1ccc(S(=O)(=O)N2CCOCC2)cc1 returned PAFAH1B2 FP inh -11, PAFAH2 inh -51, UCH37 DUB inh 0, PAFAH1B3 inh -19, GRIN3A LBD mod 27* and pPAFAH inh 0.
Screening O=C(NN=Cc1ccc(O)c(Br)c1)c1cc2c(ccc3ccccc32)o1 returned UCH37 DUB inh -83.

Screening results as filed in PubChem BioAssay.
